The source made the active and inactive calls. No cut-off for these calls is given here.
How the values were obtained:
Human alphaherpesvirus 2 = assay: Antiviral activity against Herpes simplex virus type 2 G infected in HEL cells assessed as inhibition of virus-induced cytopathic effect; type: functional, organism-based; conditions: Human alphaherpesvirus 2, strain G
In short: (§1)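 Confluent HEL cell monolayers inoculated with 100 CCID50 of virus. Compounds added after a 1–2 h adsorption period. Virus-induced cytopathic effect scored microscopically at 3 days post infection as % of untreated controls. EC50 derived from graphical plots.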

[1] = tested on: Human immunodeficiency virus 1; assay: Ratio EC50 for PMEA to compound for HIV1 clade B isolate 1722 infected in human H9 cells assessed as inhibition of viral replication; type: functional
In short: (§2)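 Ratio computed as EC50 of PMEA divided by EC50 of the test compound, both measured against the same clinical isolate in H9 cells.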

[2] = tested on: Human immunodeficiency virus 1; assay: Antiviral activity against HIV1 clade B isolate 2056 infected in human H9 cells assessed as inhibition of viral replication; type: functional, organism-based; conditions: Human immunodeficiency virus 1, clade B isolate 2056, H9
In short: (§3)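 H9 cells infected with HIV-1 clinical isolates of clades A, B, C, D, A/E, F and G, in the presence of graded compound concentrations. EC50 is the concentration reducing viral replication by 50%.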

[3] = tested on: Human immunodeficiency virus 1; assay: Ratio EC50 for PMEA to compound for HIV1 clade C isolate 2914 infected in human H9 cells assessed as inhibition of viral replication; type: functional; in short: as §2
[4] = Half life of the compound in complete culture medium by HPLC analysis; type: physicochemical
In short: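 Compound diluted to 0.1 mM final in RPMI-1640 with 10% heat-inactivated FCS and incubated at 37 °C up to 24 h. Timed aliquots frozen at −80 °C, then analysed by reverse-phase HPLC with on-line filtration: C18 column, triethylammonium bicarbonate pH 7.5/acetonitrile gradient, detection at 260 nm. Half-life calculated.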

[5] = tested on: Human immunodeficiency virus 1; assay: Ratio EC50 for PMEA to compound for HIV1 clade B isolate 2056 infected in human H9 cells assessed as inhibition of viral replication; type: functional; in short: as §2
CCRF-CEM = assay: (§4) Cytotoxicity against human CEM cells; type: cell-based; conditions: ccrf-cem
In short: (§5)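 Mock-infected CEM cells cultured alongside the anti-HIV assay with compound dilutions for 4 days at 37 °C. CC50 is the concentration inhibiting CEM cell proliferation by 50%.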

[6] = tested on: Human immunodeficiency virus 1; assay: Ratio EC50 for PMEA to compound for HIV1 clade D isolate 1649 infected in human H9 cells assessed as inhibition of viral replication; type: functional; in short: as §2
[7] = tested on: Human immunodeficiency virus 1; assay: Ratio EC50 for PMEA to compound for HIV1 clade B isolate 2101 infected in human H9 cells assessed as inhibition of viral replication; type: functional; in short: as §2
[8] = tested on: Human immunodeficiency virus 1; assay: Ratio EC50 for PMEA to compound for HIV1 clade G isolate 3187 infected in human H9 cells assessed as inhibition of viral replication; type: functional
Hepatitis B virus [9] = assay: Ratio EC50 for PMEA to compound for Hepatitis B virus infected in human HepAD38 cells assessed as reduction in viral DNA level after 6 days by real time quantitative PCR analysis; type: functional
[10] = tested on: Human immunodeficiency virus 1; assay: Antiviral activity against HIV1 clade C isolate 4110 infected in human H9 cells assessed as inhibition of viral replication; type: functional, organism-based; conditions: Human immunodeficiency virus 1, clade C isolate 4110, H9; in short: as §3
[11] = tested on: Human immunodeficiency virus 1; assay: Ratio EC50 for PMEA to compound for HIV1 clade A/E isolate 2165 infected in human H9 cells assessed as inhibition of viral replication; type: functional; in short: as §2
Hepatitis B virus [12] = assay: Antiviral activity against Hepatitis B virus infected in human HepAD38 cells assessed as reduction in viral DNA level after 6 days by real time quantitative PCR analysis; type: functional, organism-based; conditions: HePAD38, 144 h
In short: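 Tetracycline-regulated HepAD38 cells (5 × 10^5) induced after 2–3 days by PBS wash and feeding with medium lacking tetracycline and G418, with or without compound. Medium changed at day 3. Intracellular HBV DNA quantified by TaqMan Q-PCR at day 6 post induction against a full-genome plasmid standard curve, expressed as % of untreated. Actives retested.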

Hepatitis B virus [13] = assay: Ratio EC50 for PMEA to compound for Hepatitis B virus infected in human HuH7 cells assessed as reduction in viral DNA level treated day 3 to day 8 post transfection by real time quantitative PCR analysis; type: functional, Huh-7
[14] = tested on: Human immunodeficiency virus 1; assay: Antiviral activity against HIV1 clade B isolate 2101 infected in human H9 cells assessed as inhibition of viral replication; type: functional, organism-based; conditions: Human immunodeficiency virus 1, clade B isolate 2101, H9; in short: as §3
[15] = tested on: Human immunodeficiency virus 1; assay: Ratio EC50 for PMEA to compound for HIV1 clade F isolate 2338 infected in human H9 cells assessed as inhibition of viral replication; type: functional; in short: as §2
Coxsackievirus B4 = assay: Antiviral activity against Coxsackie virus B4 infected in HeLa cells assessed as inhibition of virus-induced cytopathic effect up to 200 uM measured on day 3 post infection by microscopic analysis; type: functional, organism-based
In short: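 HeLa monolayers at confluency infected with 100 CCID50 of virus. Compound dilutions up to 200 μM added after 1–2 h adsorption. Cytopathic effect recorded microscopically on day 3 relative to untreated controls.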

Punta Toro virus = assay: Antiviral activity against Punta Toro virus infected in african green monkey Vero assessed as inhibition of virus-induced cytopathic effect cells up to 200 uM measured on day 3 post infection by microscopic analysis; type: functional, organism-based
In short: (§6)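 Confluent Vero cell monolayers inoculated with 100 CCID50 of virus. Compound added after 1–2 h adsorption, tested up to 200 μM. Microscopic CPE scoring on day 3 post infection versus untreated controls.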

Vaccinia virus = assay: Antiviral activity against Vaccinia virus infected in HEL cells assessed as inhibition of virus-induced cytopathic effect; type: functional, organism-based; conditions: Orthopoxvirus vaccinia; in short: as §1
Human respirovirus 3 = assay: Antiviral activity against Parainfluenza virus 3 infected in african green monkey Vero cells assessed as inhibition of virus-induced cytopathic effect up to 200 uM measured on day 3 post infection by microscopic analysis; type: functional, organism-based; in short: as §6
[16] = Stability of compound in presence of CEM-SS cell extract assessed as compound degradation after 24 hrs by HPLC analysis; type: physicochemical; conditions: human, read-out: Activity
In short: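 Compound diluted to 0.1 mM final in one of two media and incubated at 37 °C: RPMI-1640 with 10% heat-inactivated FCS, or CEM-SS cell extract (soluble proteins 3 mg/mL in 10 mM Tris-HCl pH 7.4, 140 mM KCl). Aliquots were taken over time, frozen at −80 °C, then run on C18 reverse-phase HPLC with on-line filtration, TEAB/acetonitrile gradient and 260 nm detection. Degradation products were identified by co-injection.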

[17] = tested on: Human immunodeficiency virus 1; assay: Ratio EC50 for PMPA to compound for HIV1 clade B isolate 2056 infected in human H9 cells assessed as inhibition of viral replication; type: functional
[18] = tested on: Human immunodeficiency virus 1; assay: Ratio EC50 for PMPA to compound for HIV1 clade A/E isolate 2165 infected in human H9 cells assessed as inhibition of viral replication; type: functional
[19] = as §4; type: cell-based, CCRF-CEM; conditions: CCRF-CEM (CEM) cells; in short: as §5
[20] = tested on: Human immunodeficiency virus 1; assay: Ratio EC50 for PMPA to compound for HIV1 clade C isolate 4110 infected in human H9 cells assessed as inhibition of viral replication; type: functional
[21] = tested on: Human immunodeficiency virus 1; assay: Ratio EC50 for PMPA to compound for HIV1 clade A isolate 4113 infected in human H9 cells assessed as inhibition of viral replication; type: functional
[22] = tested on: Human immunodeficiency virus 1; assay: Ratio EC50 for PMPA to compound for HIV1 clade D isolate 1649 infected in human H9 cells assessed as inhibition of viral replication; type: functional
[23] = tested on: Human immunodeficiency virus 1; assay: Ratio EC50 for PMPA to compound for HIV1 clade F isolate 2338 infected in human H9 cells assessed as inhibition of viral replication; type: functional

SMILES	EC50 (Human alphaherpesvirus 2)	EC50 [2]	half-life [4]	EC50 [10]	EC50 (Hepatitis B virus [12])	EC50 [14]	inhibition (Coxsackievirus B4)	inhibition (Punta Toro virus)	EC50 (Vaccinia virus)	inhibition (Human respirovirus 3)	metabolised at 24 h [16]	also measured
Nc1ncnc2c1ncn2CCOCP(=O)([O-])[S-].[Na+].[Na+] (stereo not given)	24000 nM	3410 nM	> 24 h	450 nM	3000 nM	490 nM	inactive	inactive	84000 nM	inactive	< 1%	Ratio EC50 [1]: 0.66; Ratio EC50 [3]: 2.96; Ratio EC50 [5]: 0.29; CC50 (CCRF-CEM): 233000 nM; Ratio EC50 [6]: 0.11; Ratio EC50 [7]: 7.16; Ratio EC50 [8]: 0.25; Ratio EC50 (Hepatitis B virus [9]): 1.5; Ratio EC50 [11]: 1.06; Ratio EC50 (Hepatitis B virus [13]): 1.5; Ratio EC50 [15]: 0.86
C[C@H](Cn1cnc2c(N)ncnc21)OCP(=O)([O-])[S-].[Na+].[Na+] (stereo not given in full)	48000 nM	450 nM	> 24 h	540 nM	2800 nM	470 nM	inactive	inactive	80000 nM	inactive	< 1%	Ratio EC50 [17]: 2.77; Ratio EC50 [18]: 1.5; CC50 [19]: > 250000 nM; Ratio EC50 [20]: 1.54; Ratio EC50 [21]: 1.25; Ratio EC50 [22]: 0.14; Ratio EC50 [23]: 0.2
